Test results reported in ChEMBL document CHEMBL4689842, “EUbOPEN Chemogenomics Library wave 1” (2021).
Values joined by “and” are separate entries in the source; they are usually repeats but may differ in a detail not shown here. Identical values can stand only once.

Assays:
Format in all cases: toxicity, cell-based
U2OS [1] = assay: Multiplex assay against U2OS; settings: human
Procedure, shortened: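 Cells stained live at seeding with Hoechst33342, BioTracker Green Microtubule Cytoskeleton Dye, MitoTracker Red and Annexin V Alexa Fluor 680 were imaged on a CQ1 microscope at 37°C and 5% CO2 after compound addition. Their classification by CellPathfinder machine-learning gating ran from Hoechst high-intensity objects versus normal cells, to healthy, pyknosed or fragmented nuclei among normal cells, to mitotic or apoptotic among pyknosed cells. Tubulin, mitochondrial-mass and membrane-permeability phenotypes are per cents of healthy-nucleus cells.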

HEK-293T = assay: Incucyte cell viability with HEK293T; settings: human, 10 µM, compound concentration 10 uM; also: filed as whole numbers so only -1 and 0 and 1 occur
U2OS [2] = assay: Incucyte cell viability with U2OS; settings: human, 10 µM, compound concentration 10 uM; also: filed as whole numbers so only -1 and 0 and 1 occur
[3] = 12 h, 1 µM, compound concentration 1 uM, replicate 1
[4] = 12 h, 1 µM, compound concentration 1 uM, replicate 2
[5] = 12 h, 10 µM, compound concentration 10 uM, replicate 1
[6] = 12 h, 10 µM, compound concentration 10 uM, replicate 2
[7] = 24 h, 1 µM, compound concentration 1 uM, replicate 1
[8] = 24 h, 1 µM, compound concentration 1 uM, replicate 2
[9] = 24 h, 10 µM, compound concentration 10 uM, replicate 1
[10] = 24 h, 10 µM, compound concentration 10 uM, replicate 2
[11] = 48 h, 10 µM, compound concentration 10 uM, replicate 1
[12] = 48 h, 10 µM, compound concentration 10 uM, replicate 2
[13] = 0 h, replicate number 1, timepoint 0 hours
[14] = 12 h, replicate number 1, timepoint 12 hours
[15] = 18 h, replicate number 1, timepoint 18 hours
[16] = 24 h, replicate number 1, timepoint 24 hours
[17] = 6 h, replicate number 1, timepoint 6 hours

## CC(C)Oc1ccc(C(=O)N[C@H](CNC(=O)CN(C)C)Cc2ccc(-c3cn4cccc([C@H](C)O)c4n3)cc2)cc1Cl [GSK-923295A]
U2OS [1]; [3]
  Population Apoptotic (%): 27%
  Population Fragmented Nuclei (%): 9%
  Population Healthy Nuclei (%): 75%
  Population Hoechst High Intensity Objects (%): 1%
  Population Membrane Permeable-Phenotype (%): 33%
  Population Mitochondria Different-Phenotype (%): 23%
  Population Mitotic Cells (%): 72%
  Population Normal (%): 98%
  Population Pyknosed Nuclei (%): 15%
  Population Tubulin-Different-Phenotype (%): 14%
  Total Cell Count: 253
U2OS [1]; [4]
  Population Apoptotic (%): 21%
  Population Fragmented Nuclei (%): 11%
  Population Healthy Nuclei (%): 66%
  Population Hoechst High Intensity Objects (%): 11%
  Population Membrane Permeable-Phenotype (%): 29%
  Population Mitotic Cells (%): 78%
  Population Normal (%): 88%
  Population Pyknosed Nuclei (%): 22%
  Population Tubulin-Different-Phenotype (%): 19%
  Total Cell Count: 153
U2OS [1]; [5]
  Population Apoptotic (%): 48% and 53%
  Population Fragmented Nuclei (%): 9% and 14%
  Population Healthy Nuclei (%): 75% and 62%
  Population Hoechst High Intensity Objects (%): 3% and 11%
  Population Membrane Permeable-Phenotype (%): 31% and 19%
  Population Mitochondria Different-Phenotype (%): 37% and 93%
  Population Mitotic Cells (%): 51% and 46%
  Population Normal (%): 96% and 88%
  Population Pyknosed Nuclei (%): 15% and 23%
  Population Tubulin-Different-Phenotype (%): 98% and 97%
  Total Cell Count: 146 and 119
U2OS [1]; [6]
  Population Apoptotic (%): 30% and 33%
  Population Fragmented Nuclei (%): 32%
  Population Healthy Nuclei (%): 73% and 51%
  Population Hoechst High Intensity Objects (%): 2%
  Population Membrane Permeable-Phenotype (%): 30% and 56%
  Population Mitochondria Different-Phenotype (%): 89% and 67%
  Population Mitotic Cells (%): 69% and 66%
  Population Normal (%): 97%
  Population Pyknosed Nuclei (%): 17% and 16%
  Population Tubulin-Different-Phenotype (%): 100%
  Total Cell Count: 76 and 116
U2OS [1]; [7]
  Population Apoptotic (%): 24%
  Population Fragmented Nuclei (%): 18%
  Population Healthy Nuclei (%): 61%
  Population Hoechst High Intensity Objects (%): 2%
  Population Membrane Permeable-Phenotype (%): 28%
  Population Mitochondria Different-Phenotype (%): 19%
  Population Mitotic Cells (%): 75%
  Population Normal (%): 97%
  Population Pyknosed Nuclei (%): 19%
  Population Tubulin-Different-Phenotype (%): 13%
  Total Cell Count: 249
U2OS [1]; [8]
  Population Apoptotic (%): 29%
  Population Fragmented Nuclei (%): 13%
  Population Healthy Nuclei (%): 72%
  Population Hoechst High Intensity Objects (%): 10%
  Population Membrane Permeable-Phenotype (%): 19%
  Population Mitochondria Different-Phenotype (%): 22%
  Population Mitotic Cells (%): 70%
  Population Normal (%): 89%
  Population Pyknosed Nuclei (%): 14%
  Population Tubulin-Different-Phenotype (%): 15%
  Total Cell Count: 136
U2OS [1]; [9]
  Population Apoptotic (%): 78% and 72%
  Population Fragmented Nuclei (%): 12% and 17%
  Population Healthy Nuclei (%): 56% and 61%
  Population Hoechst High Intensity Objects (%): 4% and 9%
  Population Membrane Permeable-Phenotype (%): 45% and 40%
  Population Mitochondria Different-Phenotype (%): 66% and 88%
  Population Mitotic Cells (%): 21% and 27%
  Population Normal (%): 95% and 90%
  Population Pyknosed Nuclei (%): 31% and 20%
  Population Tubulin-Different-Phenotype (%): 97%
  Total Cell Count: 171 and 128
U2OS [1]; [10]
  Population Apoptotic (%): 60% and 35%
  Population Fragmented Nuclei (%): 33% and 11%
  Population Healthy Nuclei (%): 33% and 64%
  Population Hoechst High Intensity Objects (%): 6% and 2%
  Population Membrane Permeable-Phenotype (%): 64% and 53%
  Population Mitochondria Different-Phenotype (%): 75% and 96%
  Population Mitotic Cells (%): 39% and 65%
  Population Normal (%): 93% and 97%
  Population Pyknosed Nuclei (%): 33% and 24%
  Population Tubulin-Different-Phenotype (%): 100%
  Total Cell Count: 133 and 72
U2OS [1]; [11]
  Population Apoptotic (%): 66%
  Population Fragmented Nuclei (%): 18%
  Population Healthy Nuclei (%): 41%
  Population Hoechst High Intensity Objects (%): 10%
  Population Membrane Permeable-Phenotype (%): 49%
  Population Mitochondria Different-Phenotype (%): 85%
  Population Mitotic Cells (%): 33%
  Population Normal (%): 89%
  Population Pyknosed Nuclei (%): 40%
  Population Tubulin-Different-Phenotype (%): 97%
  Total Cell Count: 133
U2OS [1]; [12]
  Population Apoptotic (%): 73%
  Population Fragmented Nuclei (%): 9%
  Population Healthy Nuclei (%): 43%
  Population Hoechst High Intensity Objects (%): 7%
  Population Membrane Permeable-Phenotype (%): 81%
  Population Mitochondria Different-Phenotype (%): 96%
  Population Mitotic Cells (%): 26%
  Population Normal (%): 92%
  Population Pyknosed Nuclei (%): 46%
  Population Tubulin-Different-Phenotype (%): 100%
  Total Cell Count: 86
HEK-293T; [13]
  Growth Rate: 0
HEK-293T; 6 h, replicate number 2, timepoint 6 hours
  Growth Rate: 0
HEK-293T; [14]
  Growth Rate: 0
HEK-293T; [15]
  Growth Rate: 0
HEK-293T; [16]
  Growth Rate: 0
U2OS [2]; [13]
  Growth Rate: 0
U2OS [2]; [17]
  Growth Rate: 0
U2OS [2]; [14]
  Growth Rate: 0
U2OS [2]; [15]
  Growth Rate: 0
U2OS [2]; [16]
  Growth Rate: 0

## CCOc1cc2ncc(C#N)c(Nc3ccc(OCc4cccc(F)c4)c(Cl)c3)c2cc1NC(=O)/C=C/CN(C)C [HKI-357]
U2OS [1]; [3]
  Population Apoptotic (%): 58%
  Population Fragmented Nuclei (%): 5%
  Population Healthy Nuclei (%): 86%
  Population Hoechst High Intensity Objects (%): 1%
  Population Membrane Permeable-Phenotype (%): 21%
  Population Mitochondria Different-Phenotype (%): 12%
  Population Mitotic Cells (%): 41%
  Population Normal (%): 98%
  Population Pyknosed Nuclei (%): 8%
  Population Tubulin-Different-Phenotype (%): 14%
  Total Cell Count: 156
U2OS [1]; [4]
  Population Apoptotic (%): 25%
  Population Fragmented Nuclei (%): 11%
  Population Healthy Nuclei (%): 84%
  Population Hoechst High Intensity Objects (%): 16%
  Population Membrane Permeable-Phenotype (%): 19%
  Population Mitochondria Different-Phenotype (%): 25%
  Population Mitotic Cells (%): 75%
  Population Normal (%): 83%
  Population Pyknosed Nuclei (%): 4%
  Population Tubulin-Different-Phenotype (%): 21%
  Total Cell Count: 141
U2OS [1]; [5]
  Population Apoptotic (%): 56%
  Population Fragmented Nuclei (%): 13%
  Population Healthy Nuclei (%): 69%
  Population Hoechst High Intensity Objects (%): 5%
  Population Membrane Permeable-Phenotype (%): 43%
  Population Mitochondria Different-Phenotype (%): 33%
  Population Mitotic Cells (%): 43%
  Population Normal (%): 94%
  Population Pyknosed Nuclei (%): 16%
  Population Tubulin-Different-Phenotype (%): 95%
  Total Cell Count: 210
U2OS [1]; [6]
  Population Apoptotic (%): 69%
  Population Fragmented Nuclei (%): 20%
  Population Healthy Nuclei (%): 65%
  Population Hoechst High Intensity Objects (%): 12%
  Population Membrane Permeable-Phenotype (%): 31%
  Population Mitochondria Different-Phenotype (%): 39%
  Population Mitotic Cells (%): 30%
  Population Normal (%): 87%
  Population Pyknosed Nuclei (%): 13%
  Population Tubulin-Different-Phenotype (%): 88%
  Total Cell Count: 119
U2OS [1]; [7]
  Population Apoptotic (%): 32%
  Population Fragmented Nuclei (%): 7%
  Population Healthy Nuclei (%): 82%
  Population Hoechst High Intensity Objects (%): 2%
  Population Membrane Permeable-Phenotype (%): 23%
  Population Mitochondria Different-Phenotype (%): 16%
  Population Mitotic Cells (%): 67%
  Population Normal (%): 97%
  Population Pyknosed Nuclei (%): 10%
  Population Tubulin-Different-Phenotype (%): 17%
  Total Cell Count: 172
U2OS [1]; [8]
  Population Apoptotic (%): 45%
  Population Fragmented Nuclei (%): 9%
  Population Hoechst High Intensity Objects (%): 7%
  Population Membrane Permeable-Phenotype (%): 10%
  Population Mitochondria Different-Phenotype (%): 23%
  Population Mitotic Cells (%): 54%
  Population Normal (%): 92%
  Population Pyknosed Nuclei (%): 8%
  Population Tubulin-Different-Phenotype (%): 27%
  Total Cell Count: 154
U2OS [1]; [9]
  Population Apoptotic (%): 84%
  Population Fragmented Nuclei (%): 8%
  Population Healthy Nuclei (%): 68%
  Population Hoechst High Intensity Objects (%): 4%
  Population Membrane Permeable-Phenotype (%): 32%
  Population Mitochondria Different-Phenotype (%): 58%
  Population Mitotic Cells (%): 15%
  Population Normal (%): 95%
  Population Pyknosed Nuclei (%): 23%
  Population Tubulin-Different-Phenotype (%): 81%
  Total Cell Count: 272
U2OS [1]; [10]
  Population Apoptotic (%): 86%
  Population Healthy Nuclei (%): 74%
  Population Hoechst High Intensity Objects (%): 12%
  Population Membrane Permeable-Phenotype (%): 23%
  Population Mitochondria Different-Phenotype (%): 69%
  Population Mitotic Cells (%): 13%
  Population Normal (%): 87%
  Population Pyknosed Nuclei (%): 17%
  Population Tubulin-Different-Phenotype (%): 84%
  Total Cell Count: 141
HEK-293T; [13]
  Growth Rate: 0
HEK-293T; [17]
  Growth Rate: 0
HEK-293T; [14]
  Growth Rate: 0
HEK-293T; [15]
  Growth Rate: 0
HEK-293T; [16]
  Growth Rate: 0
U2OS [2]; 0 h, replicate number 2, timepoint 0 hours
  Growth Rate: 0
U2OS [2]; [17]
  Growth Rate: 0
U2OS [2]; [14]
  Growth Rate: 0
U2OS [2]; [15]
  Growth Rate: 0
U2OS [2]; [16]
  Growth Rate: 0
